Measured values taken from ChEMBL document CHEMBL4350999, “Enhanced tumor retention of NTSR1-targeted agents by employing a hydrophilic cysteine cathepsin inhibitor” (Eur J Med Chem, 2019).
Activity calls are given as the source filed them. The calls are words filed in the database; no cut-off is given here.

Columns and labels:
Cathepsin B [1] = biological target: T1, Cathepsin B (Homo sapiens, UniProt P07858); assay: Inhibition of human liver cathepsin B assessed as pseudo Michaelis-Menten constant at 10 nM using varying levels of Z-Arg-Arg-AMC as substrate measured every 5 mins for 1 hr by fluorescence assay
Cathepsin B [2] = biological target: T1, Cathepsin B; assay: Inhibition of human liver cathepsin B assessed as second order rate constant using Z-Arg-Arg-AMC as substrate measured every 5 mins for 1 hr by fluorescence assay
Method in brief: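 Human liver cathepsin B, 2 nM final, in 0.1 M phosphate pH 5.8 (1 mM EDTA, 2.7 mM DTT, 0.03% Brij35). Enzyme mixed with conjugate (1–500 nM final), then Z-Arg-Arg-AMC added (800 μM final); 37 °C. […] Biological triplicate.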

Cathepsin B [3] = biological target: T1, Cathepsin B; assay: Inhibition of human liver cathepsin B assessed as inhibition constant using Z-Arg-Arg-AMC as substrate measured every 5 mins for 1 hr by fluorescence assay

K (Cathepsin B [1]): 185 µM
inhibition (Cathepsin B [2]): inactive
inhibition (Cathepsin B [3]): inactive
Structure (SMILES): CC(C)C[C@H](NC(=O)CCC(=O)O)C(=O)N[C@@H](CCCNC(=N)N)C(=O)NCCN=[N+]=[N-]
